As a reminder, the logD is lipophilicity at a set pH, counting ionised and neutral species. Low values mean a more hydrophilic compound, high ones a more lipophilic compound. As usually defined, the Kd is the concentration at which binding is half-saturated. A high value points to lower affinity. As a reminder, the IC50 is the concentration that inhibits the measured activity by half.

Data set [1] is described as follows: Lipophilicity, logD of the compound using n-octanol and phosphate-buffered saline at pH 7.4 by the shake flask method. It is filed as physicochemical. The method in brief: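 Shake-flask partition of the 125I-labeled peptide between n-octanol and PBS pH 7.4; logD from n = 4.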
Data set [2] can be described thus: Metabolic stability in athymic mouse plasma assessed as intact labeled peptide level at 3.7 MBq, iv after 4 hrs by RP-HPLC. It is filed as ADME, organism-based. The method in brief:
(§1)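 Tumor-free athymic mice were given 131I-labeled peptide via tail vein. Plasma was collected at 2 and 4 h (n = 2 per time) and analysed by RP-HPLC on an RP-18 column with an ethanol/0.05 M sodium acetate pH 5.5 gradient at 1 mL/min; intact fraction taken as percentage of plasma radioactivity.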

The nature of data set [3]: Metabolic stability in athymic mouse plasma assessed as intact labeled peptide level at 3.7 MBq, iv after 2 hrs by RP-HPLC. It is filed as ADME, organism-based. The method in brief: as §1
In data set [4] the target is T1, E3 ubiquitin-protein ligase Mdm2 (Homo sapiens, UniProt Q00987). The data set can be described thus: Binding affinity to MDM2 (unknown origin).
Data set [5] concerns the target T1, E3 ubiquitin-protein ligase Mdm2. The data set can be described thus: Binding affinity to recombinant human MDM2 by using 5-FAM-PMDM6 by fluorescence polarization based assay. On the technique in general: Polarisation of emitted light reports the rotation of a fluorescent probe.

T1 sequence (Q00987 whole entry): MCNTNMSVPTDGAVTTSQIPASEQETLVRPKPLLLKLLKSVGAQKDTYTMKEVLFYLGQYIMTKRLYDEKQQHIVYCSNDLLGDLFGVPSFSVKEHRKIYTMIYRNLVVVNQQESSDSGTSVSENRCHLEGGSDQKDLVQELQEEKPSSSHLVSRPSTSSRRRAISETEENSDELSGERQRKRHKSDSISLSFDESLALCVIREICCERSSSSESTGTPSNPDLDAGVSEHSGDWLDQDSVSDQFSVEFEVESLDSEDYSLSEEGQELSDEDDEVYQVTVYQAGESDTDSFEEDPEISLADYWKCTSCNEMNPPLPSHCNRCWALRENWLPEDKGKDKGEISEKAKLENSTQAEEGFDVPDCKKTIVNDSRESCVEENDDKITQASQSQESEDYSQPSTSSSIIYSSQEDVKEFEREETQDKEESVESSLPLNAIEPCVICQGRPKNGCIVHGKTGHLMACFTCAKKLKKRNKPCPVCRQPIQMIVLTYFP

On to `CC(=O)NC(CCCCNC(=O)c1cccc(I)c1)C(=O)NCCCCCC(=O)N[C@H](C(=O)N[C@@H](CO)C(=O)N[C@@H](Cc1ccccc1)C(=O)N[C@@]1(C)CCCCCC/C=C/CCC[C@@](C)(C(=O)N[C@@H](CCC(=O)O)C(=O)N[C@@H](CC(N)=O)C(=O)N[C@@H](Cc2ccccc2)C(N)=O)NC(=O)[C@H](CC(C)C)NC(=O)[C@H](CC(C)C)NC(=O)[C@H](C)NC(=O)[C@H](Cc2c[nH]c3ccccc23)NC(=O)[C@H](Cc2ccc(O)cc2)NC(=O)[C@H](CCC(=O)O)NC1=O)[C@@H](C)O` (stereo not given in full), for which the logD in data set [1] came to 1.45.
Consider `CC(=O)NC(CCCCNC(=O)c1cccc([131I])c1)C(=O)NCCCCCC(=O)N[C@H](C(=O)N[C@@H](CO)C(=O)N[C@@H](Cc1ccccc1)C(=O)N[C@@]1(C)CCCCCC/C=C/CCC[C@@](C)(C(=O)N[C@@H](CCC(=O)O)C(=O)N[C@@H](CC(N)=O)C(=O)N[C@@H](Cc2ccccc2)C(N)=O)NC(=O)[C@H](CC(C)C)NC(=O)[C@H](CC(C)C)NC(=O)[C@H](C)NC(=O)[C@H](Cc2c[nH]c3ccccc23)NC(=O)[C@H](Cc2ccc(O)cc2)NC(=O)[C@H](CCC(=O)O)NC1=O)[C@@H](C)O` (stereo not given in full), for which the Stability was 80% in data set [2] and 68% in data set [3].
Compound `CC(=O)N[C@@H](CCCCN)C(=O)NCCCCCC(=O)N[C@H](C(=O)N[C@@H](CO)C(=O)N[C@@H](Cc1ccccc1)C(=O)N[C@]1(C)CCCCCC/C=C/CCC[C@@](C)(C(=O)N[C@@H](CCC(=O)O)C(=O)N[C@@H](CC(N)=O)C(=O)N[C@@H](Cc2ccccc2)C(N)=O)NC(=O)[C@H](CC(C)C)NC(=O)[C@H](CC(C)C)NC(=O)[C@H](C)NC(=O)[C@H](Cc2c[nH]c3ccccc23)NC(=O)[C@H](Cc2ccc(O)cc2)NC(=O)[C@H](CCC(=O)O)NC1=O)[C@@H](C)O` displayed a Kd in data set [4] of 15.1 nM. The IC50 in data set [5] stood at 2.8 nM.

The values are drawn from ChEMBL document CHEMBL5143669, “Stapled peptides as scaffolds for developing radiotracers for intracellular targets: Preliminary evaluation of a radioiodinated MDM2-binding stapled peptide in the SJSA-1 osteosarcoma model” (Bioorg Med Chem Lett, 2022).
